Some results are limits rather than exact numbers.

Drawing on ChEMBL document CHEMBL1123211, “Correspondence analysis applied to steroid receptor binding” (J Med Chem, 1986), this text covers Relative binding affinity for 46 molecules.

This experiment concerns the target T1, Glucocorticoid receptor (Homo sapiens) (UniProt P04150).
T1 sequence (whole entry): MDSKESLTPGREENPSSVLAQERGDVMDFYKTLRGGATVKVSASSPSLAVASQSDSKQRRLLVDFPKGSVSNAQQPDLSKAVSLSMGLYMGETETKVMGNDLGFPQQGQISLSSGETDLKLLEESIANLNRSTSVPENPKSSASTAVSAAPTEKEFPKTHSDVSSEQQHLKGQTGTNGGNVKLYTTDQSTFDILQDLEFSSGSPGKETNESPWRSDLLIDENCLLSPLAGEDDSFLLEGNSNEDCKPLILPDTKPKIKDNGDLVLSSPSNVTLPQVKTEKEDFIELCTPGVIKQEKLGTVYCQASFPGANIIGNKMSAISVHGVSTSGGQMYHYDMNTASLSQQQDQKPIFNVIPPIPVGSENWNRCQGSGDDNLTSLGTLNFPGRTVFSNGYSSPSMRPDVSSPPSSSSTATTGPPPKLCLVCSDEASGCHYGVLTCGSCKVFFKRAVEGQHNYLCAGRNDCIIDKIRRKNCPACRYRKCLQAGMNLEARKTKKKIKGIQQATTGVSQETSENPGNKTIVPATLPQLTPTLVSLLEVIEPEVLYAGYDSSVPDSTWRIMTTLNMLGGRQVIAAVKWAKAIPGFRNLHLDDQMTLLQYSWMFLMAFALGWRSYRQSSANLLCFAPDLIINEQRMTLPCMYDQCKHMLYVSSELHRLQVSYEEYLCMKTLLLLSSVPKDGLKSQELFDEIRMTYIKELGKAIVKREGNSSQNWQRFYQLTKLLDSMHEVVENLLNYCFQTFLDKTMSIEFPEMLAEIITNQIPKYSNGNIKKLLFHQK
Nature of the experiment: Relative binding affinity against glucocorticoid receptor. The procedure, abridged:
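Competitive binding: each steroid incubated with receptor-containing cytosol and a radiolabelled marker selective for the receptor. Bound radioactivity separated by dextran-coated charcoal adsorption. The unlabelled radioligand standard curve used 9-10 concentrations; test steroids used 5-6. RBA = 100 × (radioligand conc for 50% displacement ÷ steroid conc for 50% displacement), with reference hormone set to 100. Mean of ≥3 experiments.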
As to `C#C[C@]1(O)CCC2C3CCC4=CC(=O)CCC4C3CCC21CCC` (stereo partly specified), the Relative binding affinity was 9.8.
`CC12C=CC3=C4CCCC=C4CCC3C1CC[C@]2(C)O` (stereo partly specified) yielded a Relative binding affinity of 0.3.
For the molecule `C[C@@H]1CC2=CC(=O)CCC2=C2CCC3(C)C(CC[C@]3(C)O)C21` (stereo partly specified), the Relative binding affinity is 6.1.
On to `CC12CCC3C4CCC(=O)C=C4CCC3C1CC[C@@]21CCS(=O)O1` (stereo partly specified), for which the Relative binding affinity was 0.4.
`CC12CCC3=C4CCC(=O)C=C4CCC3C1CC[C@]2(C)O` (stereo partly specified) showed a Relative binding affinity of 6.
Regarding `CC(=O)[C@@]1(C)CCC2C3CCC4=CC(=O)CCC4=C3C=CC21C` (stereo partly specified), the Relative binding affinity came to 2.4.
Consider `CC(=O)[C@H]1CC[C@H]2[C@@H]3CCC4=CC(=O)CC[C@@H]4[C@H]3CC[C@]12C`, for which the Relative binding affinity is 0.6.
To `C#C[C@]1(O)CC[C@H]2[C@@H]3CCC4=CC(=O)CCC4=C3C=C[C@@]21C` belongs 11; to `CCC12CCC3=C4CCC(=O)C=C4CCC3C1CC[C@@H]2O` (stereo partly specified), 5.1; to `CC1CC2=C3C=CC4(C)C(CC[C@]4(C)O)C3CCC2=CC1=O` (stereo partly specified), 1.5.
As to `CCC12C=CC3=C4CCC(=O)C=C4C[C@@H](C)C3C1CC[C@]2(C)O` (stereo partly specified), the Relative binding affinity was 145.
To `C#C[C@]1(O)CCC2C3CCC4=CC(=O)CCC4C3CCC21CC` (stereo partly specified) belongs 14; to `CCC12CCC3C4CCC(=O)C=C4CCC3C1CC[C@@H]2O` (stereo partly specified), 2.1; to `CC12C=CC3=C4CCC(=O)C=C4CCC3C1CC[C@@]21CCS(=O)O1` (stereo partly specified), 35.
`CC12CCC3=C4CCC(=O)C=C4CCC3C1CC[C@@]21CCC(=O)O1` (stereo partly specified) registered a Relative binding affinity of 17.
For the molecule `CC12CCC3=C4CCC(=O)C=C4CCC3C1CC[C@@]21CCS(=O)O1` (stereo partly specified), the Relative binding affinity was 23.
`CC1(C)CC2=C3C=CC4(C)C(CC[C@]4(C)O)C3CCC2=CC1=O` (stereo partly specified) had a Relative binding affinity of 0.4.
For `CC12C=CC3=C4CCC(=O)C=C4CCC3C1CCC2=O` (stereo unspecified) the value was less than 0.1; for `CCC12C=CC3=C4CCC(=O)C=C4CCC3C1CC[C@]2(C)O` (stereo partly specified), 155.
For the molecule `C[C@]12CC[C@H]3[C@@H](CCC4=CC(=O)CC[C@@H]43)[C@@H]1CC[C@@H]2O`, the Relative binding affinity was 0.5.
To `C[C@]12CCC3=C4CCC(=O)C=C4CC[C@H]3[C@@H]1CC[C@@H]2O` belongs 1.6; to `C#C[C@]1(O)CCC2C3CCC4=CC(=O)CCC4=C3CCC21CC` (stereo partly specified), 17; to `CC(=O)[C@@]1(C)CCC2C3CCC4=CC(=O)CCC4=C3CCC21C` (stereo partly specified), 4.5.
For `CC12CCC3C4CCC(=O)C=C4CCC3C1CC[C@@]21CCC(=O)O1` (stereo partly specified), the Relative binding affinity is 0.1.
For `CC1=C2CCC3C(=C2CCC1=O)C=CC1(C)C3CC[C@]1(C)O` (stereo partly specified) the value was 0.5; for `CC1(C)CC2C(=C3CCC(=O)C=C31)C=CC1(C)C2CC[C@]1(C)O` (stereo partly specified), 1.2.
Turning to `CC(=O)[C@H]1CCC2C3CCC4=CC(=O)CCC4=C3CCC21C` (stereo partly specified), the Relative binding affinity was 5.1.
Molecule `C[C@]1(O)CC[C@H]2[C@@H]3CCC4=CC(=O)CCC4=C3C=C[C@@]21C` (stereo in doubt; 39) returned a Relative binding affinity of 26.
For `CCCC12CCC3C4CCC(=O)C=C4CCC3C1CC[C@@H]2O` (stereo partly specified) the value was 2.1; for `CCCC12C=CC3=C4CCC(=O)C=C4CCC3C1CC[C@@H]2O` (stereo partly specified), 6; for `C[C@]1(O)CC[C@H]2[C@@H]3CCC4=CC(=O)CC[C@@H]4[C@H]3CC[C@@]21C`, 1.5.
To `C#C[C@]1(O)CC[C@H]2[C@@H]3CCC4=CC(=O)CCC4=C3C=C[C@@]21CC` belongs 77; to `CC12C=CC3=C4CCC(=O)C=C4CCC3C1CC[C@@]21CCC(=O)O1` (stereo partly specified), 62.
For `C[C@@H]1CC2=CC(=O)CCC2=C2C=CC3(C)C(CC[C@]3(C)O)C21` (stereo partly specified), the Relative binding affinity worked out at 22.
To `C[C@]1(O)CC[C@H]2[C@@H]3CCC4=CC(=O)CCC4=C3C=C[C@@]21C` (stereo in doubt; 12) belongs 26; to `CCCC12CCC3=C4CCC(=O)C=C4CCC3C1CC[C@@H]2O` (stereo partly specified), 1.9; to `CC12C=CC3=C4CCC(=O)C=C4CCC3C1CCC2` (stereo unspecified), 0.5.
The molecule `CC(=O)[C@@]1(C)CCC2C3CCC4=CC(=O)CCC4C3CCC21C` (stereo partly specified) yielded a Relative binding affinity of 0.7.
`CC12C=CC3=C4CC(=O)CC=C4CCC3C1CC[C@]2(C)O` (stereo partly specified) had a Relative binding affinity of 68.
`CCC12C=CC3=C4CCC(=O)C=C4CCC3C1CC[C@@H]2O` (stereo partly specified) yielded a Relative binding affinity of 20.
For `CC(=O)[C@H]1CCC2C3CCC4=CC(=O)CCC4=C3C=CC21C` (stereo partly specified) the value was 1.5; for `C#C[C@]1(O)CCC2C3CCC4=CC(=O)CCC4=C3CCC21CCC` (stereo partly specified), 5.5.
To `C#C[C@]1(O)CCC2C3CCC4=CC(=O)CCC4=C3C=CC21CCC` (stereo partly specified) belongs 6.4.
For `CC12C=CC3=CCCCC3C1CC[C@]2(C)O` (stereo partly specified), the Relative binding affinity stood at 38.
For `C[C@@H]1CC2=CC(=O)CC[C@@H]2[C@H]2CC[C@@]3(C)[C@@H](CC[C@]3(C)O)[C@@H]21` the value was 1.4; for `C#C[C@]1(O)CCC2C3CCC4=CC(=O)CCC4=C3CCC21C` (stereo partly specified), 5.7.
